According to publication PMC2810120 (Chemical biology & drug design, 2009):
Non-standard residues stand in square brackets, D forms with d. Residues, ends and D or L forms follow the SMILES beside them. *: point of attachment. pS = N[C@@H](COP(=O)(O)O)C(=O)O; pNA = O=[N+]([O-])c1ccc(N*)cc1

Key:
Plasma stability assay = type: in vitro ADME; settings: rat plasma, 37 °C, 20 μM, after 30 min
Method in brief: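 Test compound at 20 μM final is incubated in fresh rat plasma at 37 °C. Samples are stopped at 0, 30 and 60 min with two volumes of methanol containing internal standard, then protein is precipitated and samples centrifuged for LC-MS. % parent remaining is taken against the 0 min sample from peak-area ratios to the internal standard. Run in duplicate with a plasma-labile positive control.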

[1] = Parallel artificial membrane permeation assay; type: in vitro ADME; settings: 100 μM compound, pH 7.2, acceptor concentration after 8 h
Method in brief: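 Lipid-impregnated hydrophobic filter (lipid applied in chloroform, solvent fully evaporated) separates donor from acceptor wells of phosphate buffer pH 7.2. Test compound is added at 100 μM to the donor side, with stock DMSO <5%. A membrane-free equilibrium well is run in parallel. Acceptor and equilibrium concentrations are measured by LC-MS AUC. % flux is the acceptor concentration after 8 h relative to the membrane-free reference well.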

human Pin1 (human) = human Pin1 (human) (UniProt Q13526); assay: NMR titration
Chain of UniProt Q13526 (Q13526 whole entry): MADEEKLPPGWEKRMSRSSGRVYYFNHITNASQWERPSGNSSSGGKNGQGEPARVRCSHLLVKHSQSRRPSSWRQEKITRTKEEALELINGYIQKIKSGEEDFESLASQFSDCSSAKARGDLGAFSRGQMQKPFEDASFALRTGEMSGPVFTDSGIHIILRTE

Compound	plasma stability (Plasma stability assay)	PAMPA FLUX (%) [1]	Kd (human Pin1 (human))
N=C(N)NCCC[C@H](NC(=O)[C@@H]1CCCN1C(=O)[C@H](COP(=O)(O)O)NC(=O)[C@H](Cc1ccc(O)cc1)NC(=O)[C@H](Cc1ccccc1)NC(=O)[C@@H](N)Cc1c[nH]c2ccccc12)C(=O)Nc1ccc([N+](=O)[O-])cc1 [Pintide] (H-WFY[pS]PR-pNA; N-terminus and C-terminus assumed)	rapidly degraded	14%	–
Pintide (peptide)	–	–	323 µM
